Measurements: publication PMC8453750 (Clinical Pharmacology in Drug Development, 2021)

Experiments:
CYP2C19 = conditions: recombinant human CYPs; cited from earlier work
CYP2C9 = conditions: recombinant human CYPs; cited from earlier work
[1] = Part 1: mobocertinib-itraconazole DDI study, plasma PK; type: in vivo, human; conditions: for AUC(0-inf) / Cmax / half-life: human, plasma, oral; for AUC(0-inf): AUC0-∞; for half-life: t½; for AUC0-∞, Geometric LS Mean Ratio (90%CI) (Test/Reference) / Cmax, Geometric LS Mean Ratio (90%CI) (Test/Reference): mobocertinib 20 mg + itraconazole vs mobocertinib alone
Outline: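 Nonsmoking adults aged 18–55 (n = 12) took a single oral capsule dose of 20 mg fasted, with a meal at least 4 h postdose. This was repeated with itraconazole solution 200 mg once daily on an empty stomach over 14 days, after a 4-day lead-in. Plasma was sampled predose to 168 h, adding 192 and 240 h with itraconazole. Parent and two metabolites were measured by LC-MS/MS (LLOQ 0.100 ng/mL). Analysis was noncompartmental, with ln-transformed geometric LSM ratios and 90% CI.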

[2] = preclinical data; ref data on file; Millennium Pharmaceuticals, Inc.; cited from earlier work
CYP2B6 = conditions: recombinant human CYPs; cited from earlier work
[3] = Part 2 safety: treatment-emergent adverse events, labs, vital signs, ECG; type: in vivo, human
Outline: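 Part 2 had 12 healthy adults. They received a single fasted oral 160 mg dose of the test compound, then rifampin 600 mg once daily, with a 7-day lead-in before coadministration and 6 days of continued dosing afterwards. TEAEs were recorded through 30 days after the last test-compound dose, coded with MedDRA v22.0 and graded by NCI CTCAE v5. Vital signs, hematology/chemistry/urinalysis and 12-lead ECG were also assessed. All were summarised descriptively.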

[4] = Part 1 safety: treatment-emergent adverse events, labs, vital signs, ECG; type: in vivo, human
Outline: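 Part 1 had 12 healthy adults. They received a single fasted oral 20 mg dose of the test compound, then itraconazole oral solution 200 mg once daily for 14 days, with the test compound coadministered. TEAEs were recorded through 30 days after the last test-compound dose, coded with MedDRA v22.0 and graded by NCI CTCAE v5. Vital signs, hematology/chemistry/urinalysis and 12-lead ECG were also assessed. All were summarised descriptively.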

[5] = Part 2: mobocertinib-rifampin DDI study, plasma PK; type: in vivo, human
CYP3A4/5 = conditions: recombinant human CYPs; cited from earlier work
CYP2C8 = conditions: recombinant human CYPs; cited from earlier work
[6] = cited from earlier work
CYP2D6 = conditions: recombinant human CYPs; cited from earlier work
[7] = cited from earlier work; remark: listed apart in the source
CYP1A2 = conditions: recombinant human CYPs; cited from earlier work
[8] = 20 mg, Arithmetic Means (SD), mobocertinib 20 mg alone (reference), footnote a: mean (%CV)
[9] = 20 mg, Geometric Means (%CV), mobocertinib 20 mg alone (reference)
[10] = Arithmetic Means (SD), mobocertinib 20 mg + itraconazole 200 mg once daily (test), footnote a: mean (%CV)
[11] = Geometric Means (%CV), mobocertinib 20 mg + itraconazole 200 mg once daily (test)
[12] = itraconazole and mobocertinib 20 mg vs mobocertinib alone
[13] = itraconazole plus mobocertinib 20 mg vs mobocertinib alone
[14] = Mobocertinib 160 mg + Rifampin, part 2
[15] = Mobocertinib 160 mg Alone, part 2
[16] = Mobocertinib 20 mg + Itraconazole, part 1
[17] = Mobocertinib 20 mg Alone, part 1
[18] = mobocertinib 160 mg + rifampin vs mobocertinib alone
[19] = rifampin plus mobocertinib 160 mg

Structure (SMILES): C=CC(=O)Nc1cc(Nc2ncc(C(=O)OC(C)C)c(-c3cn(C)c4ccccc34)n2)c(OC)cc1N(C)CCN(C)C [Mobocertinib]
- Percent contribution of enzyme to metabolism (CYP2C19): < 2%
- Percent contribution of enzyme to metabolism (CYP2C9): < 2%
- AUC(0-inf) [1, 8]: 113 ng·h/mL
- AUC(0-inf) [1, 9]: 106 ng·h/mL
- Cmax [1, 8]: 5.78 ng/mL
- Cmax [1, 9]: 5.52 ng/mL
- half-life [1, 8]: 21.5 h
- half-life [1, 9]: 21.2 h
- AUC(0-inf) [1, 10]: 907 ng·h/mL
- AUC(0-inf) [1, 11]: 892 ng·h/mL
- Cmax [1, 10]: 21.5 ng/mL
- Cmax [1, 11]: 21.1 ng/mL
- half-life [1, 10]: 54.7 h
- half-life [1, 11]: 53.9 h
- Increase in plasma AUC0-∞ [1, 12]: 743%
- Increase in plasma Cmax [1, 12]: ≈ 283%
- Increase in geometric mean t½ [1, 13]: 154%
- Median tmax reached later [1, 13]: 2 h
- AUC0-∞, Geometric LS Mean Ratio (90%CI) (Test/Reference) [1]: 8.43 (7.02‐10.12)
- Cmax, Geometric LS Mean Ratio (90%CI) (Test/Reference) [1]: 3.83 (3.25‐4.50)
- AUC0-∞, Geometric LS Mean Ratio (90%CI) (Test/Reference) ([1]; listed as mobocertinib): 8.43
- Cmax, Geometric LS Mean Ratio (90%CI) (Test/Reference) ([1]; listed as mobocertinib): 3.83
- Mutagenicity / genotoxicity [2]: neither mutagenic nor genotoxic
- Percent contribution of enzyme to metabolism (CYP2B6): < 2%
- TEAE: Back pain [3, 14]: 1 (8) n (%)
- TEAE: Chest discomfort [3, 14]: 2 (17) n (%)
- TEAE: Diarrhea [3, 14]: 3 (25) n (%)
- TEAE: Dry skin [3, 14]: 0 n (%)
- TEAE: Dry throat [3, 14]: 0 n (%)
- TEAE: Headache [3, 14]: 2 (17) n (%)
- TEAE: Nausea [3, 14]: 2 (17) n (%)
- TEAE: Oropharyngeal pain [3, 14]: 2 (17) n (%)
- TEAE: Pruritus [3, 14]: 2 (17) n (%)
- TEAE: Pruritus generalized [3, 14]: 0 n (%)
- TEAE: Rash [3, 14]: 2 (17) n (%)
- Volunteers with TEAEs [3, 14]: 10 (83) n (%)
- Volunteers without TEAEs [3, 14]: 2 (17) n (%)
- TEAE: Back pain [3, 15]: 1 (8) n (%)
- TEAE: Chest discomfort [3, 15]: 0 n (%)
- TEAE: Diarrhea [3, 15]: 2 (17) n (%)
- TEAE: Dry skin [3, 15]: 3 (25) n (%)
- TEAE: Dry throat [3, 15]: 2 (17) n (%)
- TEAE: Headache [3, 15]: 1 (8) n (%)
- TEAE: Nausea [3, 15]: 1 (8) n (%)
- TEAE: Oropharyngeal pain [3, 15]: 0 n (%)
- TEAE: Pruritus [3, 15]: 0 n (%)
- TEAE: Pruritus generalized [3, 15]: 2 (17) n (%)
- TEAE: Rash [3, 15]: 0 n (%)
- Volunteers with TEAEs [3, 15]: 9 (75) n (%)
- Volunteers without TEAEs [3, 15]: 3 (25) n (%)
- TEAE: Back pain ([3]; Part 2 Overall): 2 (17) n (%)
- TEAE: Chest discomfort ([3]; Part 2 Overall): 2 (17) n (%)
- TEAE: Diarrhea ([3]; Part 2 Overall): 4 (33) n (%)
- TEAE: Dry skin ([3]; Part 2 Overall): 3 (25) n (%)
- TEAE: Dry throat ([3]; Part 2 Overall): 2 (17) n (%)
- TEAE: Headache ([3]; Part 2 Overall): 3 (25) n (%)
- TEAE: Nausea ([3]; Part 2 Overall): 3 (25) n (%)
- TEAE: Oropharyngeal pain ([3]; Part 2 Overall): 2 (17) n (%)
- TEAE: Pruritus ([3]; Part 2 Overall): 2 (17) n (%)
- TEAE: Pruritus generalized ([3]; Part 2 Overall): 2 (17) n (%)
- TEAE: Rash ([3]; Part 2 Overall): 2 (17) n (%)
- Volunteers with TEAEs ([3]; Part 2 Overall): 11 (92) n (%)
- Volunteers without TEAEs ([3]; Part 2 Overall): 1 (8) n (%)
- Changes in laboratory parameters, vital signs, or ECGs ([3]; part 2): no apparent or consistent treatment‐related changes
- Deaths, serious TEAEs, discontinuations ([3]; part 2): No deaths, serious TEAEs, or discontinuations
- Tolerability ([3]; single oral dose 160 mg with rifampin, healthy volunteers): generally well tolerated
- TEAE: Back pain [4, 16]: 1 (8) n (%)
- TEAE: Chest discomfort [4, 16]: 0 n (%)
- TEAE: Diarrhea [4, 16]: 2 (17) n (%)
- TEAE: Dry skin [4, 16]: 0 n (%)
- TEAE: Dry throat [4, 16]: 0 n (%)
- TEAE: Headache [4, 16]: 1 (8) n (%)
- TEAE: Nausea [4, 16]: 0 n (%)
- TEAE: Oropharyngeal pain [4, 16]: 0 n (%)
- TEAE: Pruritus [4, 16]: 0 n (%)
- TEAE: Pruritus generalized [4, 16]: 0 n (%)
- TEAE: Rash [4, 16]: 0 n (%)
- Volunteers with TEAEs [4, 16]: 4 (33) n (%)
- Volunteers without TEAEs [4, 16]: 8 (67) n (%)
- TEAE: Back pain [4, 17]: 0 n (%)
- TEAE: Chest discomfort [4, 17]: 0 n (%)
- TEAE: Diarrhea [4, 17]: 0 n (%)
- TEAE: Dry skin [4, 17]: 1 (8) n (%)
- TEAE: Dry throat [4, 17]: 0 n (%)
- TEAE: Headache [4, 17]: 0 n (%)
- TEAE: Nausea [4, 17]: 0 n (%)
- TEAE: Oropharyngeal pain [4, 17]: 0 n (%)
- TEAE: Pruritus [4, 17]: 0 n (%)
- TEAE: Pruritus generalized [4, 17]: 0 n (%)
- TEAE: Rash [4, 17]: 0 n (%)
- Volunteers with TEAEs [4, 17]: 1 (8) n (%)
- Volunteers without TEAEs [4, 17]: 11 (92) n (%)
- TEAE: Back pain ([4]; Part 1 Overall): 1 (8) n (%)
- TEAE: Chest discomfort ([4]; Part 1 Overall): 0 n (%)
- TEAE: Diarrhea ([4]; Part 1 Overall): 2 (17) n (%)
- TEAE: Dry skin ([4]; Part 1 Overall): 1 (8) n (%)
- TEAE: Dry throat ([4]; Part 1 Overall): 0 n (%)
- TEAE: Headache ([4]; Part 1 Overall): 1 (8) n (%)
- TEAE: Nausea ([4]; Part 1 Overall): 0 n (%)
- TEAE: Oropharyngeal pain ([4]; Part 1 Overall): 0 n (%)
- TEAE: Pruritus ([4]; Part 1 Overall): 0 n (%)
- TEAE: Pruritus generalized ([4]; Part 1 Overall): 0 n (%)
- TEAE: Rash ([4]; Part 1 Overall): 0 n (%)
- Volunteers with TEAEs ([4]; Part 1 Overall): 5 (42) n (%)
- Volunteers without TEAEs ([4]; Part 1 Overall): 7 (58) n (%)
- Changes in laboratory parameters, vital signs, or ECGs ([4]; part 1): no apparent or consistent treatment‐related changes
- Deaths, serious TEAEs, discontinuations ([4]; part 1): No deaths, serious TEAEs, or discontinuations
- Tolerability ([4]; single oral dose 20 mg with itraconazole, healthy volunteers): generally well tolerated
- AUC0-∞, Geometric LS Mean Ratio (90%CI) (Test/Reference) [5, 18]: 0.04 (0.03‐0.05)
- Cmax, Geometric LS Mean Ratio (90%CI) (Test/Reference) [5, 18]: 0.05 (0.04‐0.07)
- AUC0-∞, Geometric LS Mean Ratio (90%CI) (Test/Reference) ([5]; mobocertinib 160 mg + rifampin vs mobocertinib alone, listed as mobocertinib): 0.04
- Plasma AUC0-∞ as % of value following mobocertinib alone [5, 19]: ~4%
- Plasma Cmax as % of value following mobocertinib alone [5, 19]: approximately 5%
- Reduction in geometric mean t½ ([5]; rifampin plus mobocertinib 160 mg vs mobocertinib alone): 29%
- Percent contribution of enzyme to metabolism (CYP3A4/5): > 90%
- Percent contribution of enzyme to metabolism (CYP2C8): < 2%
- Effect of a low-fat meal on absorption [6]: no apparent effect
- Excreted unchanged in urine ([6]; renal elimination): < 1.2%
- Mean half-life ([6]; single oral doses, healthy volunteers): 20 h
- Percent contribution of enzyme to metabolism (CYP2D6): < 2%
- Accumulation of systemic exposure after repeat dosing ([7]; 20 to 120 mg once daily, patients with NSCLC): moderate accumulation
- Recommended phase 2 dose ([7]; dose escalation, patients with NSCLC): 160 mg once daily
- Dose proportionality of Cmax and AUC0-24 ([7]; dose range 5 to 180 mg once daily): increased in a dose‐proportional manner
- Median tmax ([7]; once-daily administration, patients with NSCLC): 4 hours postdose
- Percent contribution of enzyme to metabolism (CYP1A2): < 2%
